The sample as a whole holds a higher share of hits than the screen did.
T cruzi intra: intracellular Trypanosoma cruzi inhibition | intracellular Trypanosoma cruzi in host cells, plate reader | activity score (inhibition), % at 5.01 µM | 4.9% of 22,000 active | AID 651903; in the data active = activity score above about 55%; inconclusive = no clear call, values can overlap the other calls;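 note: parasites and compound incubated about four days before reading; 0% = median of neutral control wells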
INS-1E rescue: preserves ATP levels in cytokine-treated INS-1E cells | AID 488910 | INS-1E cytokine-induced death, ATP luminescence, 48 h; normalised: neutral wells 0, positive control 100 | protection from cytokine-induced ATP loss, % at 10 µM | 0.1% of 20,000 active;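 active = mean replicate protection from cytokine-induced ATP loss at least 50% and at least 75% of replicates each reaching 50%; inconclusive = meets only one of the two criteria, mean or replicate share; inactive = fails both the mean and replicate share criteria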
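Assay system – rat INS-1E insulinoma cell line · Quantity – 8000 cells per well · Buffer or medium – RPMI without phenol red, 5% FBS · Schedule – 48 h co-treatment, 10 min post-lysis read · Technique – luminescent ATP assay (CellTiter-Glo)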
A1 apoptosis 2: A1 inhibition read as caspase activation; MEF A1-2A-BIM cells, caspase-Glo luminescence, 3 h; percent of clofoctol response, DMSO zero; caspase activation, % (no concentration beside the values); 24,000 tested, under 10 active; in the data active = caspase activation above about 5.9%; inconclusive = no clear call, values can overlap the other calls; inactive = below about 2.2%
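system = A1-2A-BIM-expressing MEF cells | quantity = 2500 MEF cells/well | dosing = 50 nL compound per well, pinned | schedule = overnight cell settling, then 3 h compound exposure, 37 °C | signal = luminescence from DEVD-luciferin Caspase-Glo reagent, 1:1 in 50 mM HEPES, 1 h RT | read-out = Caspase-3/7 activation, seen as rise in luminescence signal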
An asterisk follows results filed as active; u = inconclusive; x = not tested or not shown.

SMILES | T cruzi intra | INS-1E rescue | A1 apoptosis 2
C[C@@H]1CN([C@@H](C)CO)C(=O)c2cccc(NC(=O)Nc3ccc4c(c3)OCO4)c2O[C@@H]1CN(C)Cc1ccc(C(=O)Nc2ccccc2N)cc1 | 54 | 22 | 0
COc1ccc(CN(C)C[C@@H]2Oc3c(NC(=O)c4nc5ccccc5s4)cccc3C(=O)N([C@H](C)CO)C[C@H]2C)cc1 | 57* | -18 | -1
CN(C)CCCOc1ccc(/C=N/NC(=O)c2ccc(C(=O)NO)cc2)cc1 | x | x | 0
O=C(NO)c1cccc(C(=O)N/N=C/c2ccc(Br)cc2)c1 | 4 | -10 | x
CC(=O)n1cc([C@H]2C=C(C(=O)N3CCN(C)CC3)O[C@@H](OCc3ccc(CO)cc3)C2)c2ccccc21 | x | x | 0
CC(C)(C)/C=N/NC(=O)CCCCCCC(=O)O | -8 | -8 | x
C[C@H](CO)N1C[C@H](C)[C@H](CN(C)Cc2ccc(-c3ccccc3)cc2)Oc2c(NS(=O)(=O)c3ccc(F)cc3)cccc2C1=O | 58* | -33 | 0
C[C@@H]1CN([C@H](C)CO)C(=O)Cc2cc(NC(=O)Nc3ccc(C(F)(F)F)cc3)ccc2O[C@@H]1CN(C)Cc1ccc(C(F)(F)F)cc1 | 68* | -65 | 1
C[C@H](CO)N1C[C@H](C)[C@H](CN(C)Cc2ccc(Oc3ccccc3)cc2)Oc2c(NC(=O)c3nc4ccccc4s3)cccc2C1=O | 59* | -31 | 0
C[C@@H]1CN([C@@H](C)CO)C(=O)Cc2cc(NS(=O)(=O)c3ccc(Cl)cc3)ccc2O[C@H]1CN(C)Cc1ccc2c(c1)OCO2 | x | x | -1
O=C(CCCCCC(=O)N/N=C/c1ccccc1O)NO | x | x | 0
C[C@H]1CN([C@@H](C)CO)C(=O)c2cc(NC(=O)Nc3cccc4ccccc34)ccc2O[C@@H]1CN(C)Cc1ccc(Oc2ccccc2)cc1 | 81* | -26 | 0
O=C(NO)c1cccc(C(=O)N/N=C/c2cc(O)ccc2[N+](=O)[O-])c1 | -12 | 7 | x
COc1ccc(S(=O)(=O)Nc2ccc3c(c2)CC(=O)N([C@@H](C)CO)C[C@H](C)[C@H](CN(C)Cc2ccccc2)O3)cc1 | 43 | 2 | 0
C[C@@H]1CN([C@@H](C)CO)C(=O)c2cccc(NC(=O)c3ccncc3)c2O[C@@H]1CN(C)Cc1ccncc1 | -7 | 9 | x
C[C@@H]1CN([C@@H](C)CO)C(=O)Cc2cc(NC(=O)Nc3ccc(C(F)(F)F)cc3)ccc2O[C@@H]1CN(C)Cc1ccc(Cl)c(Cl)c1 | 57* | -37 | x
C[C@H]1CN([C@@H](C)CO)C(=O)c2cc(NS(=O)(=O)c3ccc(F)cc3)ccc2O[C@@H]1CN(C)Cc1ccc(Oc2ccccc2)cc1 | 69* | -16 | x
C[C@@H]1CN([C@@H](C)CO)C(=O)c2cc(NS(=O)(=O)c3ccc(Cl)cc3)ccc2O[C@@H]1CN(C)Cc1ccc(Cl)c(Cl)c1 | 58* | -15 | 0
COC(=O)CCCCCCC(=O)N/N=C/c1ccc([N+](=O)[O-])s1 | 81* | -62 | 0
C[C@H]1CN([C@@H](C)CO)C(=O)Cc2cc(NS(=O)(=O)c3ccc(F)cc3)ccc2O[C@H]1CN(C)Cc1ccc(Oc2ccccc2)cc1 | 33 | -29 | x
COc1ccc([Si](C)(C)[C@@H]2[C@@H](CCO)O[C@]3(C(=O)N(C)c4c(Br)cc(C)cc43)[C@H]2C)cc1 | x | x | 44*
O=C(NO)c1ccc(C(=O)N/N=C/c2ccc(-c3ccccc3)c(F)c2)cc1 | x | x | -1
C[C@H](CO)N1C[C@H](C)[C@H](CN(C)Cc2ccc(Cl)c(Cl)c2)Oc2ccc(NS(=O)(=O)c3ccc(F)cc3)cc2C1=O | 8 | -9 | -1
C[C@H]1CN([C@@H](C)CO)C(=O)Cc2cc(NS(=O)(=O)c3cccs3)ccc2O[C@@H]1CN(C)S(=O)(=O)c1ccc(F)cc1 | -7 | -2 | x
COc1ccc(S(=O)(=O)Nc2ccc3c(c2)C(=O)N([C@H](C)CO)C[C@H](C)[C@H](CN(C)Cc2ccc(C(=O)Nc4ccccc4N)cc2)OCCCC[C@@H](C)O3)cc1 | 46 | -1 | -1
SMILES | T cruzi intra | INS-1E rescue | A1 apoptosis 2
C[C@@H]1CN([C@H](C)CO)C(=O)Cc2cc(NC(=O)Nc3ccc(C(F)(F)F)cc3)ccc2O[C@H]1CN(C)CC1CC1 | 8 | -11 | 0
Cc1ccc(S(=O)(=O)Nc2ccc3c(c2)CC(=O)N([C@@H](C)CO)C[C@H](C)[C@H](CN(C)Cc2ccc(Oc4ccccc4)cc2)O3)cc1 | 17 | -36 | x
C[C@H](CO)N1C[C@H](C)[C@H](CN(C)Cc2ccc(C(=O)Nc3ccccc3N)cc2)Oc2ccc(NC(=O)Nc3ccc(C(F)(F)F)cc3)cc2CC1=O | 82* | -21 | x
CC(C)(C)OC(=O)NC1(/C=N/NC(=O)c2ccc(C(=O)NO)cc2)CCCC1 | -14 | 17 | x
C[C@@H]1CN([C@H](C)CO)C(=O)c2cccc(NS(=O)(=O)c3ccc(F)cc3)c2O[C@H]1CN(C)Cc1ccc(C(=O)Nc2ccccc2N)cc1 | 41 | 5 | 1
C[C@@H]1CN([C@H](C)CO)C(=O)c2cc(NC(=O)CCCN(C)C)ccc2O[C@@H](C)CCCCO[C@@H]1CN(C)S(C)(=O)=O | x | x | 0
CNC[C@@H]1Oc2ncc(-c3cccc(C(F)(F)F)c3)cc2C(=O)N([C@H](C)CO)C[C@@H]1C | 54 | x | -1
C[C@H](CO)N1C[C@H](C)[C@H](CN(C)Cc2ccc(-c3ccccc3)cc2)Oc2ccc(NC(=O)CCCCCC(=O)Nc3ccccc3N)cc2CC1=O | 73* | -10 | x
O=C(CCCCCCC(=O)N/N=C/c1ccoc1)NO | x | x | 1
COc1cc2c(cc1O)C(c1cccs1)N(C)CC2 (stereo unspecified) | x | x | 0
C[C@H](CO)N1C[C@H](C)[C@H](CN(C)Cc2ccc(Oc3ccccc3)cc2)Oc2ccc(NC(=O)Cc3ccccc3)cc2CC1=O | 54 | -41 | 1
O=C(NO)c1ccc(C(=O)N/N=C/c2ccc(I)cc2)cc1 | -4 | -2 | -4
C[C@H](CO)N1C[C@H](C)[C@H](CN(C)S(=O)(=O)c2ccccc2)Oc2ccc(NS(=O)(=O)c3ccc(F)cc3)cc2C1=O | 58* | -5 | -1
C[C@H]1CN([C@@H](C)CO)C(=O)Cc2cc(NC(=O)Nc3ccc(C(F)(F)F)cc3)ccc2O[C@@H]1CN(C)Cc1ccc(Cl)c(Cl)c1 | -5 | -12 | x
Cc1cc(C(=O)Nc2cccc3c2O[C@H](CN(C)Cc2ccc(C(=O)Nc4ccccc4N)cc2)[C@H](C)CN([C@H](C)CO)C3=O)n(C)n1 | 63* | 0 | -1
O=C(N/N=C/c1ccc(S(=O)(=O)O)o1)c1ccccn1 | -17 | -11 | x
C[C@@H]1CN([C@@H](C)CO)C(=O)Cc2cc(NC(=O)Nc3cccc4ccccc34)ccc2O[C@@H]1CN(C)Cc1ccc(Cl)c(Cl)c1 | 65* | -62 | x
C[C@H](CO)N1C[C@H](C)[C@@H](CN(C)Cc2ccc(C(F)(F)F)cc2)Oc2c(NS(=O)(=O)c3ccccc3)cccc2C1=O | 66* | 2 | x
C[C@H](CO)N1C[C@H](C)[C@H](CN(C)Cc2ccc(-c3ccccc3)cc2)Oc2ccc(NC(=O)Cc3ccccc3)cc2CC1=O | 47 | -18 | x
C[C@@H]1CN([C@H](C)CO)C(=O)c2cccc(NC(=O)c3ccc(-c4nccs4)cc3)c2O[C@H]1CN(C)Cc1ccc(C(=O)Nc2ccccc2N)cc1 | 44 | 3 | 0

From PubChem BioAssay
